Reference: paper PMC6432617 (Chemical Science, 2019)
Values belong to the molecule of their own block, whether it stands above or below them.

Legend:
neutrophil granules = conditions: ref column Ref. of Table 1 ([5], [8], [9], [42], [60], [61], [65], [75]–[93]); cited from earlier work
[1] = system: lymphocytes, monocytes, erythrocytes and thrombocytes (platelets); assay: HAB labeling of other human blood cell populations; format: cell-based; conditions: 10 μM, same conditions as purified neutrophils
In short: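 PBMC were taken from the top layer of the Percoll gradient used for neutrophil purification. Live lymphocytes, erythrocytes, monocytes and thrombocytes were imaged by confocal fluorescence and DIC with probe at 10 μM, using the same settings as for the neutrophils.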

[2] = target: bovine serum albumin (BSA) (Bos taurus, UniProt P02769); assay: Protein-dependent fluorogenesis: titration of HAB with BSA in TRIS buffer; format: binding
In short: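 Probe at 50 μM in Tris buffer (Tris·HCl 10 mM, pH 7.0, NaCl 100 mM, MgCl2 5 mM) was titrated with BSA. Emission spectra were recorded at 360 nm excitation over 0–1 mg mL−1 BSA and at 420 nm excitation over 1–10 mg mL−1. Fluorescence turn-on was taken at 420 nm excitation with 10 mg ml−1 BSA.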

Caenorhabditis elegans = assay: HAB labeling of live Caenorhabditis elegans; conditions: in vivo
[3] = system: live primary human neutrophils; assay: HAB labeling of live human primary neutrophils; format: cell-based; conditions: 10 μM
In short: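 Neutrophils were purified from human blood: plasma removal, dextran sedimentation of red cells, then a 51–42% Percoll gradient. Remaining red cells were cleared with CD235a beads. Cells went into RPMI/10 mM Hepes at 2 × 10^6 per mL and adhered 20 min at room temperature in glass-bottom dishes. Medium was replaced with probe at 1, 5 or 10 μM in RPMI/Hepes, followed by live confocal fluorescence and DIC imaging.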

[4] = log D7.4 partition coefficient, n-octanol / pH 7.4 PBS; format: physicochemical; conditions: from log D7.4 values
In short: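 Partition coefficients were measured between n-octanol and pH 7.4 phosphate-buffered saline at 20 °C, alongside reference chalcones.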

[5] = pKa prediction with ACD software; conditions: from predicted pKa 3.97
[6] = system: zebrafish neutrophil granules; assay: HAB labeling of live zebrafish embryos and larvae, confocal imaging; format: in vivo, zebrafish (Danio rerio)
In short: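 Wild-type AB or transgenic embryos/larvae (24 hpf to 6 dpf, 28.5 °C staging) were incubated 1 h in the dark at room temperature with probe at 10 μM in Volvic water, from a 10 mM DMSO stock; controls got 0.1% DMSO. For equilibrium imaging, larvae were anaesthetised (tricaine) and mounted in 1% low-melt agarose with probe. For diffusion imaging, larvae were washed and mounted probe-free. Confocal imaging was done at 23–26 °C: excitation 488 nm, emission 550–650 nm.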

[7] = Photophysical study: fluorescence spectra and quantum yields; format: physicochemical; conditions: for solvatochromism Δmaxλem: various solvents, 50 μM
zebrafish larvae [8] = assay: Toxicity in live zebrafish larvae; format: in vivo, zebrafish (Danio rerio); conditions: up to 48 h incubation
myeloperoxidase = assay: HAB labeling in myeloperoxidase knock-out; format: in vivo, zebrafish (Danio rerio); conditions: spotless mutant strain, equilibrium conditions
zebrafish larvae [9] = assay: Chalcone 18 alone in 72 hpf larvae, confocal imaging; format: in vivo, zebrafish (Danio rerio)
chemokine CXCL12a = conditions: 10 μM, zebrafish model ref [56]; cited from earlier work

Sequence of bovine serum albumin (BSA) (P02769 25-607): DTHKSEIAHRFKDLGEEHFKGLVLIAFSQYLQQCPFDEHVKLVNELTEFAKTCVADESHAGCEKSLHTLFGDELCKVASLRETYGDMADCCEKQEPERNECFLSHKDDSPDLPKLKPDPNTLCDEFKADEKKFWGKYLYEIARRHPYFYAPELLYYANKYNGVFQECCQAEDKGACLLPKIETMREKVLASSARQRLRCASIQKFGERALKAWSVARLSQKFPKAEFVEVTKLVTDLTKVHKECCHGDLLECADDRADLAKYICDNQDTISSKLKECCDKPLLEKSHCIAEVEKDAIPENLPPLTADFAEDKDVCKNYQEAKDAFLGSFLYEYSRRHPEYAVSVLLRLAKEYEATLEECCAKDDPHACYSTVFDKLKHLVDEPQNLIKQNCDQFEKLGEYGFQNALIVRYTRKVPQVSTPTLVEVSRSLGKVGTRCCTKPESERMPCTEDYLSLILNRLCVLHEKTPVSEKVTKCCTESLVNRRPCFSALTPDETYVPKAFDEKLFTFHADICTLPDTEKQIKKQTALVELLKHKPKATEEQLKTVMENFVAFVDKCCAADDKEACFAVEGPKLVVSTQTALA

SMILES: CC1(C)Nc2cccc3c(N=Nc4ccc(N=Nc5ccccc5)c5ccccc45)ccc(c23)N1 [Sudan Black B]
Histopermeability for live animal imaging (neutrophil granules): No (FA fixation in vivo)

SMILES: COC(=O)c1ccccc1C1c2ccc(N)cc2Oc2cc(N)ccc21 [Dihydrorhodamine 123]
Histopermeability for live animal imaging (neutrophil granules): No (in vitro only)

SMILES: Nc1cccc2c(=O)[nH][nH]c(=O)c12 [Luminol]
Histopermeability for live animal imaging (neutrophil granules): No (in vitro only)

SMILES: Nc1cccc2ccc(/C=C/C(=O)c3ccc(O)cc3)cc12 [HAB, (E)-3-(8-aminonaphthalen-2-yl)-1-(4-hydroxyphenyl)prop-2-en-1-one]
labeling of lymphocytes, monocytes, erythrocytes and thrombocytes [1]: weakly to faintly labeled
bathochromic shift Δλem upon binding to BSA [2]: 133 nm
bathochromic shift Δλex upon binding to BSA [2]: 60 nm
fluorescence turn-on (FTO) upon binding to BSA ([2]; excitation 420 nm, BSA 10 mg ml^–1, HAB 50 μM): 21.5
microscopic visualization in C. elegans (Caenorhabditis elegans): could not be microscopically visualized
labeling of activated neutrophils [3]: intense labeling of cells at the level of subcellular granular structures
labeling of non-activated neutrophils [3]: intense but diffuse fluorescent labeling
fold more hydrophilic than 4′-deshydroxy congener 6 [4]: 2 fold
basicity, fold lower than that of acidotropic amines [5]: about 10^5 fold
compartment labeled within neutrophils ([6]; 10 μM, 72 hpf larvae, confocal plus DIC): co-localize with neutrophil granules
developmental stage at which labeling first appeared ([6]; 10 μM, 60 min, ventral tail of embryo): 32 hpf
co-localization with macrophages ([6]; 10 μM, Tg(mfap4:mCherry-F) 72 hpf larvae): did not co-localize
co-localization with neutrophils ([6]; 10 μM, Tg(mpx:GAL4/UAS-E1b:nsfB-mCherry) 72 hpf larvae): perfectly colocalized with all neutrophils
HAB labeling after or before formaldehyde fixation ([6]; 1 or 4% formaldehyde, two hours, room temperature): failed to detect HAB labeling
fold higher quantum yield than 5-amino regioisomer 12 ([7]; toluene): ca. 20 fold
solvatochromism Δmaxλem [7]: ~140 nm
toxicity of HAB (zebrafish larvae [8]): absence of toxicity
labeling in myeloperoxidase knock-out larvae (myeloperoxidase): qualitatively and quantitatively indistinguishable from wild-type larvae

cytopermeability (zebrafish larvae [9]; even at high concentration): not cytopermeable
SMILES: COc1cc(/C=C/C(=O)c2ccc(Cl)cc2)ccc1O [Compound 18, 4-hydroxy-3-methoxy-4′-chlorochalcone]
type of staining (zebrafish larvae [9]; 100 μM, 72 hpf larvae): interstitial histological labeling
fluorescence of 18 alone in larvae (zebrafish larvae [9]; 100 μM, 72 hpf larvae, excitation 488 nm): green-yellow fluorescence
biological effects as inhibitor of CXCL12a (chemokine CXCL12a): moderate biological effects
fluorescent detection by GFP filters (chemokine CXCL12a): not fluorescently detected

solvatochromism Δmaxλem [7]: ~140 nm
SMILES: Nc1cccc2ccc(/C=C/C(=O)c3ccccc3)cc12 [Compound 6, (E)-3-(8-aminonaphthalen-2-yl)-1-phenylprop-2-en-1-one]
